From ChEMBL document CHEMBL5223168, “Using Imidazo[2,1-b][1,3,4]thiadiazol Skeleton to Design and Synthesize Novel MNK Inhibitors” (ACS Med Chem Lett, 2023)
Calls of active or inactive are those of the source. No cut-off for these calls is given here.

Legend:
3T3-L1 = experiment: Inhibition of MNK in mouse 3T3-L1 cells assessed as inhibition of eIF4E phosphorylation at 5 uM incubated for 2 hrs by Western blot analysis; type: cell-based
Outline: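 Mouse 3T3-L1 cells exposed to compound at 5 μM for 2 h; lysates resolved by SDS-PAGE and immunoblotted for phospho-eIF4E. Reference MNK inhibitor run in parallel at 1 μM.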

[1] = target: MAP kinase-interacting serine/threonine-protein kinase 1 (Homo sapiens, UniProt Q9BUB5); experiment: Inhibition of MNK1 (unknown origin) incubated for 60 mins using CREB as substrate in presence of ATP by LANCE Ultra kinase assay
Chain of MAP kinase-interacting serine/threonine-protein kinase 1 (Q9BUB5 whole entry): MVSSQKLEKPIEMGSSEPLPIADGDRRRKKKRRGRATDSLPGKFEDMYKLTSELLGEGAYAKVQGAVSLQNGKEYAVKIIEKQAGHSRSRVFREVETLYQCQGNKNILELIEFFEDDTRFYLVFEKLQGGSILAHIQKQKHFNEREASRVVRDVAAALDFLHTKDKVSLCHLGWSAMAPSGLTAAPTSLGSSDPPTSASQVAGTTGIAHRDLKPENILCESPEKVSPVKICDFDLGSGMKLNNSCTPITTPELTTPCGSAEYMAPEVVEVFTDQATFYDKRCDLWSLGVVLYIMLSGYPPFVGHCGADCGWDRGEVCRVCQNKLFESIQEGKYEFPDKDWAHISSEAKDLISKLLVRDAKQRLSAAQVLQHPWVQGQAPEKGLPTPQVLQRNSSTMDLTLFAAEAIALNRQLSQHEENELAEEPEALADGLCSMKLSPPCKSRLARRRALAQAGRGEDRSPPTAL

[2] = target: MAP kinase-interacting serine/threonine-protein kinase 2 (Homo sapiens, UniProt Q9HBH9); experiment: Inhibition of MNK2 (unknown origin) incubated for 60 mins using CREB as substrate in presence of ATP by LANCE Ultra kinase assay
Chain of MAP kinase-interacting serine/threonine-protein kinase 2 (Q9HBH9 whole entry): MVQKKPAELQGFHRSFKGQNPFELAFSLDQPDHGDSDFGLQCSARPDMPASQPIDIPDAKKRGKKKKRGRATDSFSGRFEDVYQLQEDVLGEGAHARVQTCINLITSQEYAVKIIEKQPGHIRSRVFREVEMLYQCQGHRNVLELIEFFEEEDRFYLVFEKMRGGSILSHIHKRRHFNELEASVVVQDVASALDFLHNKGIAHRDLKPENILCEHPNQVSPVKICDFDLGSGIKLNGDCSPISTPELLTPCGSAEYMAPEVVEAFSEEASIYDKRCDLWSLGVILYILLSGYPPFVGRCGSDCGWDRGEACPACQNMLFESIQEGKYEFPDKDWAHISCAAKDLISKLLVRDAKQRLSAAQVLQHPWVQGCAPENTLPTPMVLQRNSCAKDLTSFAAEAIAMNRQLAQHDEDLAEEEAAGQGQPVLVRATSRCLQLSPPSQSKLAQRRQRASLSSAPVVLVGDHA

MEF [3] = experiment: Inhibition of MNK in MNK2 knockout mouse MEF cells assessed as inhibition of eIF4E phosphorylation at 3 uM incubated for 2 hrs by Western blot analysis; type: cell-based
Outline: (§1)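 MEFs lacking MNK1 or MNK2 (wild-type for comparison) treated 2 h at indicated concentrations; lysates immunoblotted for p-eIF4E, which reflects the remaining MNK isoform; quantified from three independent experiments, SEM.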

MEF [4] = experiment: Inhibition of MNK in MNK1 knockout mouse MEF cells assessed as inhibition of eIF4E phosphorylation at 1 uM incubated for 2 hrs by Western blot analysis; type: cell-based; outline: as §1
A549 = experiment: Antitumor activity against human A549 cells xenografted in BALB/C nude mouse assessed as T/C ratio at 3 mg/kg, po QD for 14 days; type: functional; conditions: time 14 day
Outline: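 A549 xenografts in nude mice; compound given orally once daily at 75 or 150 mg/kg for 14 days, irinotecan reference at 3 mg/kg; tumor growth tracked as T/C ratio (relative tumor proliferation rate); body weight monitored.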

Row | Compound | IC50 [1] | IC50 [2] | inhibition (3T3-L1) | also measured
1 | N#Cc1ccc(-c2cn3nc(-c4ccc(C(=O)N5CCCC5)cc4)sc3n2)cc1 | – | – | inactive | –
2 | N#Cc1ccc(-c2cnc3ccc(-c4ccc(C(=O)N5CCOCC5)cc4)cn23)cc1 | – | – | – | inhibition (MEF [3]): 50%; inhibition (MEF [4]): Active
3 | O=C(NCCc1ccncc1)c1ccc(-c2nn3cc(-c4ccc(F)cc4)nc3s2)cc1 | – | – | inactive | –
4 | N#Cc1ccc(-c2cnc3sc(-c4ccc(C(=O)NCCCN5CCOCC5)cc4)nn23)cc1 | 31.1 nM | 21.6 nM | – | –
5 | O=C(NCCO)c1ccc(-c2nn3cc(-c4ccccc4)nc3s2)cc1 | – | – | inactive | –
6 | CN1CCN(C(=O)c2ccc(-c3nn4cc(-c5ccc(C#N)cc5)nc4s3)cc2)CC1 | – | – | inactive | –
7 | O=C(NCCCN1CCCC1)c1ccc(-c2nn3cc(-c4ccccc4)nc3s2)cc1 | – | – | inactive | –
8 | CN(C)CC(C)(C)CNC(=O)c1ccc(-c2nn3cc(-c4ccccc4)nc3s2)cc1 | – | – | inactive | –
9 | CCc1c2c(nc3ccc(OC(=O)N4CCC(N5CCCCC5)CC4)cc13)-c1cc3c(c(=O)n1C2)COC(=O)[C@]3(O)CC [IRINOTECAN] | – | – | – | T/C (A549): 0.4

Continued, in another order:

Row | IC50 [1] | IC50 [2] | Compound | inhibition (3T3-L1) | also measured
10 | 25 nM | 33.4 nM | CN(C)CCNC(=O)c1ccc(-c2nn3c(-c4ccc(C#N)cc4)cnc3s2)cc1 | – | –
11 | 10 nM | 10.4 nM | N#Cc1ccc(-c2cnc3sc(-c4ccc(C(=O)NCCN5CCCC5)cc4)nn23)cc1 | – | –
12 | 36.9 nM | 5.33 nM | CC1CCCCN1C(=O)c1ccc(-c2nn3c(-c4ccc(C#N)cc4)cnc3s2)cc1 (configuration not stated) | Active | –
13 | 13.6 nM | 8.81 nM | N#Cc1ccc(-c2cnc3sc(-c4ccc(C(=O)NCCO)cc4)nn23)cc1 | – | –
14 | 42.9 nM | 57.8 nM | N#Cc1ccc(-c2cnc3sc(-c4ccc(C(=O)NCCCCCO)cc4)nn23)cc1 | – | –
15 | 376 nM | 105 nM | COC(=O)c1ccc(-c2cnc3sc(-c4ccc(C(=O)N5CCN(C)CC5)cc4)nn23)cc1 | Active | –
16 | 27.8 nM | 20.8 nM | N#Cc1ccc(-c2cnc3sc(-c4ccc(C(=O)N5CCCC5)cc4)nn23)cc1 | – | –
17 | 210 nM | 170 nM | CN1CCN(C(=O)c2ccc(-c3nn4c(-c5ccncc5)cnc4s3)cc2)CC1 | Active | –
18 | 21.6 nM | 16.7 nM | N#Cc1ccc(-c2cnc3sc(-c4ccc(C(=O)NCCCO)cc4)nn23)cc1 | – | –
